Data set [1] can be described thus: Cytotoxicity against human HepG2 cells assessed as decrease in cell viability at 10 ug/mL after 24 hrs by prestoblue assay. It is filed as toxicity, cell-based. As to conditions: hepg2, 24 h. The essentials:
(§1)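 HepG2 grown in DMEM with 10% heat-inactivated FBS on collagen; seeded at 45,000 cells/cm2, treated two days later for 24 h across 10-100 µg/mL. Viability read with resazurin-based PrestoBlue, 1 h at 37°C, absorbance 570 nm (reference 600 nm). Mean ± SEM, three experiments in triplicate, Student's t test.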

Data set [2] has as its system HepG2. The data set can be described thus: Inhibition of MAO activity in human HepG2 cells at 100 ug/mL after 24 hrs by spectrophotometric method. Format: cell-based. The essentials:
(§2)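 HepG2 on collagen, seeded at 45,000 cells/cm2, dosed two days later at 10-100 µg/mL for 24 h. Lysate MAO was measured by Amplex Red/HRP H2O2 detection, 30 min at room temperature, absorbance 570 nm. Mean ± SEM of three experiments in triplicate.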

The subject of data set [3] is Staphylococcus aureus. The data set can be described thus: Antibacterial activity against Staphylococcus aureus clinical isolate after 18 to 24 hrs by broth microdilution method. Format: functional. The essentials:
(§3)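 Broth microdilution per CLSI: serial 2-fold dilutions in Mueller-Hinton broth, compounds dissolved in DMSO; equal volume of inoculum at 1x10^6 CFU/mL added to each well; 37 C for 18-24 h. MIC = lowest concentration with no visible turbidity. Clinical S. aureus strains (MRSA and MSSA) were 12 recent isolates with characterized susceptibility.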
For orientation: Broth dilution looks for growth in wells or tubes with falling amounts of substance.

The test system of data set [4] is Staphylococcus aureus. The data set can be described thus: Antibacterial activity against Staphylococcus aureus ATCC 29213 after 18 to 24 hrs by broth microdilution method. Format: functional. The essentials: as §3
The subject of another data set is Enterococcus faecalis. Nature of the data set: Antibacterial activity against Enterococcus faecalis ATCC 29212 after 18 to 24 hrs by broth microdilution method. Format: functional. The essentials: as §3
The nature of data set [5]: Cytotoxicity against human HepG2 cells assessed as cell viability at 100 ug/mL after 24 hrs by prestoblue assay. It is filed as toxicity, cell-based. The following applies: read-out: Activity. The essentials: as §1
Data set [6] concerns HepG2. The data set can be described thus: Inhibition of MAO activity in human HepG2 cells at 10 ug/mL after 24 hrs by spectrophotometric method. It is filed as cell-based. The essentials: as §2

What is called inhibition is the share of the control response that was lost under treatment. Low values mean little suppression, high ones strong suppression. A word on the MIC: it is the smallest concentration in the dilution series that meets the test's criterion for growth inhibition. By MIC50 is commonly meant an inhibitory concentration at the 50% level, which refers to growth in some studies and to a panel of isolates in others. The low end stands for greater potency, the high end for weaker potency. Broadly, the MIC90 is an inhibitory concentration at the 90% level, which refers to growth in some studies and to a panel of isolates in others. A low value points to higher susceptibility.

Each structure is given as a SMILES string. Values after ≈ are worked out from the molar mass of the structure shown.

For the compound `CCNC(=O)C1C(=O)ON(C(=O)c2ccc(N3CCOCC3)c(F)c2)C1C(C)C` (stereo not drawn), the Activity entry in data set [1] is given as “Non-Toxic”. The inhibition in the data set on HepG2 [2] was determined as 45%; in the data set on HepG2 [6], 25%. Besides, the MIC with Staphylococcus aureus [3], against Staphylococcus aureus [4] and with Enterococcus faecalis was over 128 µg/mL throughout. This compound also had an MIC50 in the data set on Staphylococcus aureus [3] of over 128 µg/mL. Moreover, in the data set on Staphylococcus aureus [3], the MIC90 was over 128 µg/mL. In addition, the viability at 24 h, 100 ug/mL in data set [5] is 10%.

Consider `CCNC(=O)C1=CCN(C(=O)c2ccc(N3CCOCC3)c(F)c2)[C@H]1C(C)C`, for which the Activity entry in data set [1] was “Non-Toxic”. Further, the values for the inhibition with HepG2 [2] and in the data set with HepG2 [6] were 45% and 25%, respectively. The MIC with Staphylococcus aureus [3], with Staphylococcus aureus [4] and with Enterococcus faecalis was over 128 µg/mL in each case. Also, the MIC50 in the data set with Staphylococcus aureus [3] is over 128 µg/mL. Also, the MIC90 against Staphylococcus aureus [3] was over 128 µg/mL. The viability at 24 h, 100 ug/mL in data set [5] stood at 20%.

With `CC(=O)NC[C@H]1CN(c2ccc(N3CCOCC3)c(F)c2)C(=O)O1` [LINEZOLID], in the data set on HepG2 [2], the inhibition amounted to 15%. In the data set on Staphylococcus aureus [3], this compound showed an MIC of 1 to 4 µg/mL (≈ 2.96 to 11.9 µM), an MIC50 of 2 µg/mL (≈ 5.93 µM) and an MIC90 of 2 µg/mL (≈ 5.93 µM).

On to `CCNC(=O)C1=CCN(C(=O)c2ccc(N3CCOCC3)c(F)c2)[C@@H]1C(C)C`, for which the Activity result in data set [1] was “Non-Toxic”. In the data set on Staphylococcus aureus [3], this compound gave an MIC of over 128 µg/mL, an MIC50 of over 128 µg/mL and an MIC90 of over 128 µg/mL. The compound further registered an MIC with Staphylococcus aureus [4] of over 128 µg/mL. In the data set with Enterococcus faecalis, this compound yielded a minimum inhibitory concentration (MIC) of over 128 µg/mL. For the same compound, the viability at 24 h, 100 ug/mL in data set [5] was 10%.

As for `CCNC(=O)C1C(=O)ON(C(=O)c2ccc(N3CCOCC3)c(F)c2)C1C1CCCCC1` (stereo not drawn), in data set [1], the Activity result is listed as “Non-Toxic”. Besides, the inhibition in the data set on HepG2 [2] is 45%; with HepG2 [6], 25%. Further, the values for the MIC in the data set on Staphylococcus aureus [3], against Staphylococcus aureus [4] and with Enterococcus faecalis were 32 to 128 µg/mL (≈ 71.5 to 286 µM), over 128 µg/mL and over 128 µg/mL, respectively. In the data set on Staphylococcus aureus [3], this compound had an MIC50 of 64 µg/mL (≈ 143 µM). Moreover, the MIC90 in the data set with Staphylococcus aureus [3] was over 128 µg/mL. For the same compound, the viability at 24 h, 100 ug/mL in data set [5] worked out at 10%.

The record behind these values is ChEMBL document CHEMBL3877257, “New isoxazolidinone and 3,4-dehydro-β-proline derivatives as antibacterial agents and MAO-inhibitors: A complex balance between two activities” (Eur J Med Chem, 2016).
